Source: article PMC4418331 (Journal of Clinical Pharmacology, 2015)

How the values were obtained:
[1] = Safety and tolerability assessments; type: in vivo, human (postmenopausal women with T2D); conditions: for Increase in serum amylase concentration / Increase in serum lipase concentration: mean ± SD
Procedure, shortened: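 Test compound given subcutaneously once weekly, escalated 0.25 mg for 4 weeks, 0.5 mg for 4 weeks, then 1.0 mg for 5 weeks. A combined oral contraceptive was given once daily for 8 days before escalation and again during the final week. The investigator recorded AEs, both observed and spontaneously reported, with severity graded and relation assessed. Amylase and lipase were measured as change from baseline to end of treatment and to follow-up (5 weeks after last dose), mean ± SD.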

[2] = tested on: dipeptidyl peptidase-4 (DPP-4); conditions: in words; native GLP-1 ref 1; semaglutide ref 12; cited from earlier work
[3] = cited from earlier work
[4] = baseline to end of semaglutide treatment

Compound	Subjects reporting diarrhea ([1]; 6 subjects, all mild or moderate) [%]	Severe hypoglycemia (ADA classification) ([1]; FPG at study site and self-measured at home)	Increase in serum amylase concentration [1, 4] [U/L]	Increase in serum lipase concentration [1, 4] [U/L]	Increase in serum amylase concentration ([1]; baseline to follow-up) [U/L]	Increase in serum lipase concentration ([1]; baseline to follow-up) [U/L]	Antisemaglutide antibodies ([1]; in vivo)	Changes in ECG or safety laboratory parameters, including calcitonin ([1]; in vivo)	Pancreatitis ([1]; in vivo)	Serum amylase values ≥3x ULN ([1]; in vivo)	Duration of nausea episodes, median ([1]; min, max: 0.01, 95.6) [days]	Injection-site reactions ([1]; s.c. injection)	Subjects reporting TEAEs ([1]; whole study (oral contraceptive and semaglutide periods), 38 of 43 subjects) [%]	Serious AEs ([1]; whole study, n = 43)	Degradation by dipeptidyl peptidase-4 (DPP-4) [2]	Reported t1/2 [3] [h]	Half-life (t1/2) ([3]; in words)
CC[C@H](C)[C@H](NC(=O)[C@H](Cc1ccccc1)NC(=O)[C@H](CCC(=O)O)NC(=O)[C@H](CCCCNC(=O)COCCOCCNC(=O)COCCOCCNC(=O)CC[C@H](NC(=O)CCCCCCCCCCCCCCCCC(=O)O)C(=O)O)NC(=O)[C@H](C)NC(=O)[C@H](C)NC(=O)[C@H](CCC(N)=O)NC(=O)CNC(=O)[C@H](CCC(=O)O)NC(=O)[C@H](CC(C)C)NC(=O)[C@H](Cc1ccc(O)cc1)NC(=O)[C@H](CO)NC(=O)[C@H](CO)NC(=O)[C@@H](NC(=O)[C@H](CC(=O)O)NC(=O)[C@H](CO)NC(=O)[C@@H](NC(=O)[C@H](Cc1ccccc1)NC(=O)[C@@H](NC(=O)CNC(=O)[C@H](CCC(=O)O)NC(=O)C(C)(C)NC(=O)[C@@H](N)Cc1cnc[nH]1)[C@@H](C)O)[C@@H](C)O)C(C)C)C(=O)N[C@@H](C)C(=O)N[C@@H](Cc1c[nH]c2ccccc12)C(=O)N[C@@H](CC(C)C)C(=O)N[C@H](C(=O)N[C@@H](CCCNC(=N)N)C(=O)NCC(=O)N[C@@H](CCCNC(=N)N)C(=O)NCC(=O)O)C(C)C [semaglutide]	14	no cases of severe hypoglycemia were reported	1.5 ± 15.3	9.4 ± 24.3	7.0 ± 14.1	10.7 ± 32.6	No antisemaglutide antibodies were detected in any subject	No clinically meaningful changes were observed	No cases of pancreatitis were reported	No value was ≥3x ULN	3.9	no injection-site reactions were reported	88	No serious AEs were reported	less susceptible to degradation by DPP-4	155 to 184	
Glucagon-like peptide-1 [native GLP-1, reference compound]															rapidly degraded		very short
